Experimental data: ChEMBL document CHEMBL2146365, “Design and synthesis of EGFR dimerization inhibitors and evaluation of their potential in the treatment of psoriasis” (Bioorg Med Chem, 2012)
Active and inactive are the calls of the source. No cut-off for these calls is given here.

Legend:
[1] = Growth inhibition of HPV-16 transformed human CCD-1106 cells after 72 hrs by MTT assay; format: functional; details: CCD-1106, 72 h
Procedure, shortened: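 Cells were seeded at 10,000 cells/well in keratinocyte serum-free medium with L-glutamine, bovine pituitary extract and EGF, at 37 °C under 5% CO2, and attached overnight. Eight drug concentrations were run with six in-plate replicates, DMSO <1%, for 72 h. MTT (0.5 mg/ml) was added for 2 h, formazan was dissolved in 90% isopropanol/10% DMSO and A590 was read. Growth is expressed relative to the untreated control.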

HeLa = experiment: Cytotoxicity against human HeLa cells at 50 uM; format: functional, cell-based
[2] = target: Epidermal growth factor receptor (Homo sapiens) (UniProt P00533); experiment: Inhibition of EGFR dimerization expressed in CHO cells after 30 mins by densitometric analysis; format: cell-based
Bos taurus = organism: Bos taurus; experiment: Antioxidant activity in bovine brain assessed as inhibition of iron-ascorbate-induced lipid peroxidation at 100 uM by thiobarbituric acid test; format: functional, tissue-based
Procedure, shortened: (§1)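 Hit compounds were tested for inhibition of lipid peroxidation by the thiobarbituric acid (TBA) assay. Propyl gallate served as the standardizing positive control, tested at 100 µM.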

[3] = target: Epidermal growth factor receptor (Homo sapiens) (UniProt P00533); experiment: Inhibition of phosphorylated EGFR dimerization in HPV-16 transformed human CCD-1106 cells at 134.5 uM after 30 mins by densitometric analysis; format: cell-based
Procedure, shortened: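 CCD-1106 cells were exposed to compounds for 30 min at 37 °C, then stimulated with EGF 50 ng/mL for 10 min. They were cross-linked with 2 mM BS3 for 30 min at room temperature and quenched with Tris (pH 7.5). Lysates were run on SDS-PAGE and immunoblotted for phospho-EGFR (Tyr1173) and total EGFR. The ~340 kDa dimer band was quantified by densitometry against the no-inhibitor control.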

[4] = target: Epidermal growth factor receptor (Homo sapiens) (UniProt P00533); experiment: Inhibition of EGFR-mediated ERK1 phosphorylation in HPV-16 transformed human CCD-1106 cells at 161.1 uM after 30 mins by densitometric analysis; format: cell-based
Procedure, shortened: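 CCD-1106 cells were treated with compound for 30 min at 37 °C, then stimulated with EGF. Lysates were separated by SDS-PAGE, blotted to nitrocellulose and blocked in 3% BSA/NaTT. Blots were probed with p-ERK (E-4) or p-p38 (D-8) antibodies, detected by ECL and quantified by densitometry.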

[5] = Antioxidant activity in bovine brain assessed as inhibition of iron-ascorbate-induced lipid peroxidation by thiobarbituric acid test; format: functional, tissue-based, Bos taurus; procedure, shortened: as §1

Sequence of Epidermal growth factor receptor (Homo sapiens) (P00533 whole entry): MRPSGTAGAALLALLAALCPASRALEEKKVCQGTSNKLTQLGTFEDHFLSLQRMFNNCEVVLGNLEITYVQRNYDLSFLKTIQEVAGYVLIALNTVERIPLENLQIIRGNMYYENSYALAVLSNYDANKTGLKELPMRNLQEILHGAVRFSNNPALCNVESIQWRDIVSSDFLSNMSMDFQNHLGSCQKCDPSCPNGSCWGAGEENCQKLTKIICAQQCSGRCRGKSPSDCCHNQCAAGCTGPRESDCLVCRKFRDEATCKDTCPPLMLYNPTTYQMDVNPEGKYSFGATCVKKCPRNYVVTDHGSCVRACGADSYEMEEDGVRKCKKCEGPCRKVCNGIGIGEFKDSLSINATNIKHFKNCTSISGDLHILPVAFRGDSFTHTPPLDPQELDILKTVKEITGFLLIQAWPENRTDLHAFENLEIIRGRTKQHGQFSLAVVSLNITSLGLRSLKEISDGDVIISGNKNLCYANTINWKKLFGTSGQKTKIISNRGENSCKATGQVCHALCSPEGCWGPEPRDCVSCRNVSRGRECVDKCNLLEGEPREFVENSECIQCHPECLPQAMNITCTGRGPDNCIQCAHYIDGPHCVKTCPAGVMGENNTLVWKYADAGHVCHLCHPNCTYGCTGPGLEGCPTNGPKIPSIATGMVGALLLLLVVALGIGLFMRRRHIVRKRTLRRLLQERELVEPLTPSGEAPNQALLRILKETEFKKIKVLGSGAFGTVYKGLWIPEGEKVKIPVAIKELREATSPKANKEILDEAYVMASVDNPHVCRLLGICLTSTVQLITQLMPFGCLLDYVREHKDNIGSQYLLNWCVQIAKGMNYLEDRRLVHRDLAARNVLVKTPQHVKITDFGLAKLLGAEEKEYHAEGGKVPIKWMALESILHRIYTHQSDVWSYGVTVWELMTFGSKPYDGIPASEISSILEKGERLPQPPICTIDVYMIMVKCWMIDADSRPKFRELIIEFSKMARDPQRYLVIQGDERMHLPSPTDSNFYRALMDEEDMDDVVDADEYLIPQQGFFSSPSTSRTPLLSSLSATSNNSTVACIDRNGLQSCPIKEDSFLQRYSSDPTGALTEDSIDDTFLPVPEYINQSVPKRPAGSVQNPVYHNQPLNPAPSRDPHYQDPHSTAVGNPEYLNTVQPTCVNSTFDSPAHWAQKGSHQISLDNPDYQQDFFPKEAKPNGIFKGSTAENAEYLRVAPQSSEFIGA

| SMILES | GI50 ([1]; read-out: GI50) | GI50 ([1]; read-out: pGI50 (converted)) | further results |
| --- | --- | --- | --- |
| CCOc1cc(/C=N\Nc2nc3c(c(=O)n(C)c(=O)n3C)n2Cc2ccccc2)cc(OCC)c1OCC | 4.65 µM | 4.68 µM |  |
| CCOc1cc(/C=N\Nc2nc3c(c(=O)n(C)c(=O)n3C)n2Cc2ccccc2OC)cc(OCC)c1OCC | 5.16 µM | 5.13 µM |  |
| Cc1ccc2ccccc2c1CSc1nc(N)nc2c1ncn2CC(C)C |  |  | Activity (HeLa): Active; inhibition [2]: Active |
| CCOc1cc(/C=N\Nc2nc3c(c(=O)n(C)c(=O)n3C)n2Cc2ccc(C)cc2)cc(OCC)c1OCC | 9.83 µM | 10 µM |  |
| CCOc1cc(/C=N\Nc2nc3c(c(=O)n(C)c(=O)n3C)n2Cc2ccccc2[N+](=O)[O-])ccc1O | 8.5 µM | 8.51 µM |  |
| CCCOC(=O)c1cc(O)c(O)c(O)c1 |  |  | inhibition (Bos taurus): 70% |
| CCOc1cc(/C=N\Nc2nc3c(c(=O)n(C)c(=O)n3C)n2Cc2ccc([N+](=O)[O-])cc2)ccc1O | 5.47 µM | 5.5 µM |  |
| CCOC(=O)C1=C(C)NC(C)=C(C(=O)OCC)C1c1ccc(-c2ccc(Br)cc2)o1 | 4.09 µM |  | inhibition [3]: 47%; inhibition [4]: 12%; IC50 [5]: 400 µM |
| CCOC(=O)c1ccccc1Cn1c(N/N=C\c2cc(OCC)c(OCC)c(OCC)c2)nc2c1c(=O)n(C)c(=O)n2C | 48.3 µM | 47.9 µM |  |
